# Shown are actives, neighbours in structure and some others; about 3.4% of the full set was active somewhere.
# Redox H2O2 prof – compounds producing H2O2 with reducing agent – biochemical, NIH compound library profiling, artefact control for MLSCN library redox annotation, primary screen; DTT-dependent redox cycling H2O2, phenol red/HRP absorbance; 100% = 100 µM peroxide control, 0% = buffer; activation, % at 10 µM; 0.03% of 200,000 active; AID 878, 2007;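 active means activation of at least 50% relative to the plate's high and low controls in the primary single-dose screen; inactive means activation below 50%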;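 further: compound incubated with DTT at 0.8 mM final as the reducing agent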
# ROMK primary – ROMK potassium channel modulators, primary screen, cell-based, thallium flux, MLSMR library; ATP-sensitive inward rectifier potassium channel 1 (Homo sapiens), P48048; Tet-inducible ROMK, thallium flux fluorescence; actives lie on both sides; B-score at 10 µM; 2% of 130,000 active;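 active means signal ratio slope over the read window, or its plate-corrected B-score, at least 3 SD from the plate mean, either direction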;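 further: B-score of the F/F0 ratio slope over 7 to 12 s after thallium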
# PKD1 kinase inh – inhibitors of human PKD1 kinase, biochemical, fluorescence polarization | Serine/threonine-protein kinase D1 (Homo sapiens), Q15139 | inhibition, % (test concentration not listed) | PKD1 kinase fluorescence polarization assay | 0.056% of 200,000 active; in the data active means inhibition above about 50%
# Mdm2 ligase inh – MDM2-luciferase reporter signal enhancers, primary screen, MDM2 E3 ligase inhibitor project, cell-based, luminescence, 1536-well. E3 ubiquitin-protein ligase Mdm2 (Homo sapiens), Q00987. cell-based MDM2 ubiquitination luciferase reporter, 2 h; 0 = plate control, 100 = twice control, blank-subtracted. signal enhancement, % at 5 µM. 0.11% of 210,000 active;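 active means signal enhancement of 30% or more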;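 further: luminescence tracks abundance of the self-degrading MDM2-luciferase fusion protein; higher signal means inhibition of MDM2 E3 ligase activity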
#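 system = mammalian cells stably expressing self-ubiquitinating, self-degrading MDM2 E3–luciferase fusion | quantity = 2000 cells per well seeded | incubation = 4 h cell settling then 2 h compound exposure, 37 °C | signal = SteadyLite luminescence, 15 min reagent step | benchmarks = plate control and blank wells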
# p97 ATPase inh – inhibitors of human p97 ATPase, primary screen, biochemical. Transitional endoplasmic reticulum ATPase (Homo sapiens), P55072. recombinant p97 ATPase, Kinase-Glo ATP luminescence, 3 h. inhibition, % at 8 µM. 0.42% of 220,000 active. AID 1481, 2009; in the data active means inhibition above about 15%;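 further: 0% = DMSO vehicle and 100% = wells lacking enzyme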
# Cl transport mod – KCC2 cotransporter modulators, thallium flux, primary screen, cell-based, HEK293 KCC2, FluoZin-2 fluorescence, MLSMR | 2.2% of 190,000 active | AID 1456, 2008 | Solute carrier family 12 member 5 (Homo sapiens), Q9H2X9 | KCC2 cells, thallium flux FluoZin-2 fluorescence | B-score of Tl+ flux slope (higher = more flux/activation; lower = inhibition) at 10 µM;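 active means thallium flux slope and its plate-corrected score both differing from the plate sample mean at a set confidence after two filtering rounds, in either direction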;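 further: slope of fluorescence scaled to starting intensity during 10 to 20 s after thallium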
# KCC2 secondary – KCC2 modulators in sodium-free buffer, confirmation, cell-based, HEK293 KCC2, thallium flux, secondary assay | shares compounds with Cl transport mod | FluoZin2 fluorescence; hits give high values | normalised thallium flux (F/F0 slope) at 10 µM | 15% of 3,700 active | AID 1713, 2009;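 active means thallium flux slope above the same plate's solvent-only control mean plus 3 SD; inconclusive means the two replicate wells disagree; inactive means no significant difference from solvent-only control wells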
# KCC2 bumet counter – thallium flux persisting under bumetanide in KCC2 cells, confirmation, counter-screen for KCC2 modulator project, cell-based, HEK293 KCC2, FluoZin2, secondary assay 3; HEK293-KCC2 + bumetanide/ouabain; hits give high values; shares compounds with Cl transport mod; normalized thallium flux at 10 µM; 49% of 3,700 active;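 active means thallium entry rate above the same plate's blocked-transporter control wells by more than 3 SD; inconclusive means the two repeat wells disagree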;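 further: raw slope of fluorescence over initial fluorescence between 10 and 20 s after thallium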
# KCC2 secondary2 – KCC2 modulators without ouabain present, confirmation, cell-based, HEK293 KCC2, thallium flux, FluoZin2, secondary assay 2; shares compounds with Cl transport mod; thallium flux FluoZin2 fluorescence; actives lie on both sides; F/F0 rise rate, 10–20 s post-thallium; normalized thallium flux at 10 µM; 23% of 3,700 active; AID 1715, 2009;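 active means thallium flux slope more than 3 SD above or below the plate's solvent-only control mean, mostly below; inconclusive means the two repeat wells disagreed; inactive means no significant shift from solvent-only controls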;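 further: raw slope with 0.1% DMSO as baseline and bumetanide as block control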
# HEK293 Tl flux – thallium flux modulation in parental HEK cells, confirmation, counter-screen for KCC2 modulator project, cell-based, counterscreen 1; thallium flux rate (normalised fluorescence) at 10 µM; 46% of 3,700 active; shares compounds with Cl transport mod; HEK293 parental cells, thallium flux FluoZin2, ouabain; baseline-ratio fluorescence slope, 10–20 s after thallium;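 active means thallium flux rate significantly above the same plate's solvent-only control wells, beyond their mean plus 3 SD; inconclusive means the two replicate wells gave conflicting results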
# KCC2 ouabain – KCC2 inhibitors and activators, ouabain retest, confirmation, HEK-KCC2 cells | shares compounds with Cl transport mod | HEK293-KCC2, thallium flux FluoZin2 fluorescence; bidirectional: low = inhibitor, high = activator | raw Tl+ flux slope (below DMSO = inhibition, above = activation) at 10 µM | 48% of 3,700 active;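 active means thallium flux slope beyond 3 SD from same-plate DMSO control mean in most replicates, usually higher, sometimes lower; inconclusive means repeat tests gave conflicting results; inactive means no significant difference from controls in most replicates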;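 further: slope of initial-normalized fluorescence between seconds 10 and 20 after thallium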
# HEK293 Tl flux2 – native HEK Tl+ uptake effects, second counter-screen – HEK cells, counterscreen 2, counter-screen for KCC2 modulator project, confirmation | 33% of 3,700 active | thallium flux slope at 10 µM | AID 1718, 2009 | shares compounds with Cl transport mod | HEK293 parental, thallium flux FluoZin-2 fluorescence slope;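 active means thallium flux slope above the same plate's solvent-control mean plus 3 SD in both duplicate wells; inconclusive means duplicate wells that disagreed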;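 further: run without ouabain in cells lacking the KCC2 cotransporter; slope of fluorescence scaled to its starting value between 10 and 20 s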
# * hit, by the source's call; ? = inconclusive; nt = no result shown.
SMILES,Redox H2O2 prof,ROMK primary,PKD1 kinase inh,Mdm2 ligase inh,p97 ATPase inh,Cl transport mod,KCC2 secondary,KCC2 bumet counter,KCC2 secondary2,HEK293 Tl flux,KCC2 ouabain,HEK293 Tl flux2
O=c1c2c(-c3cccs3)csc2ncn1-c1ccc(Br)cc1,1,nt,3,-13,-1,-0.86,nt,nt,nt,nt,nt,nt
Fc1ccc(NC(=S)NNc2ncc(C(F)(F)F)cc2Cl)c(F)c1,-1,nt,9,-1,-1,53*,0.006,0.038*,?,0.032*,0.035*,0.022*
Cc1ccc(/C(O)=C/C(=O)C(=O)NC23CC4CC(CC(C4)C2)C3)cc1,nt,nt,nt,-18,2,86*,0.01,0.075*,0.038,?,0.055*,0.02*
CN(C)C(=S)NC(=O)c1cccc(Cl)c1,0,0.96,5,-17,3,21*,0.0071,0.037*,0.033,0.025*,0.036*,0.022*
Cc1ccc(C(=O)NC2CC3CCCC(C2)N3C(=O)NC2CCCCC2)cc1 (centres undefined),0,nt,-1,0,3,-0.081,nt,nt,nt,nt,nt,nt
O=C(Oc1ccc2ccccc2c1Cl)N1CCCCCC1,0,nt,-7,-25,2,-0.9,nt,nt,nt,nt,nt,nt
CC1Cc2ccccc2N1C(=O)CN(C)S(=O)(=O)c1cccc2cccnc12 (centres undefined),-1,nt,-4,-1,-1,nt,0.0056,0.0055,0.023*,0.0072,?,0.01
COc1ccccc1NC(=O)c1ccc(COc2ccccc2OC)o1,1,nt,-6,-6,-6,-3.7*,0.0054,?,?,0.0067,?,0.011
O=C(c1ccccc1Cl)N(Cc1ccc(Br)cc1)N1C(=O)CCCC1=O,0,nt,5,4,4,0.12,nt,nt,nt,nt,nt,nt
Nc1nc(C(=O)N2CCOCC2)nn1S(=O)(=O)c1ccccc1,0,-0.1,-3,-19,5,nt,nt,nt,nt,nt,nt,nt
C=CCn1c(SCC(=O)c2ccccc2)nnc1-c1ccc2c(c1)OCO2,0,-0.37,-4,-14,-8,-2.3,0.01,0.0068,0.033,0.0075,0.021,?
